Assay results reported in ChEMBL document CHEMBL1156229, “Pharmacophore development and application toward the identification of novel, small-molecule autotaxin inhibitors” (J Med Chem, 2010).

molecular target: Autotaxin (Homo sapiens, UniProt Q13822); assay: Inhibition of human recombinant C-terminal FLAG-tagged autotaxin expressed in baculovirus-infected Sf9 cells assessed as FS-3 hydrolysis at 10 uM relative to control
Method in brief: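 Single-dose screen: inhibitor 10 μM final, purified recombinant human ATX 8.3 nM, FS-3 1 μM, fatty acid free BSA 30 μM in Tris pH 8 buffer (1 mM MgCl2, 1 mM CaCl2, 3 mM KCl, 140 mM NaCl), 37 °C. Fluorescence (ex 485/em 538) read every 2 min; percent activity vs vehicle after no-ATX subtraction at 1 h; mean ± SD of three wells.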

| SMILES | inhibition [%] |
| --- | --- |
| O=C(O)c1ccccc1-c1c2cc/c(=N\c3ccccc3)cc-2oc2cc(Nc3ccc(S(=O)(=O)O)cc3)ccc12 | 27 |
| O=C(Nc1ccc2cc(S(=O)(=O)O)ccc2c1)c1ccc([N+](=O)[O-])cc1 | -1 |
| O=C(Nc1ccccc1)C(=N/Nc1cc(S(=O)(=O)O)ccc1O)/N=N/c1cc(S(=O)(=O)O)ccc1O | 0 |
| COc1ccc(/C=N/NC(=N)C(=N)N/N=C/c2ccc(OC)c(S(=O)(=O)O)c2)cc1S(=O)(=O)O | 8 |
| O=C1/C(=C2\Nc3ccc(S(=O)(=O)O)cc3C2=O)Nc2ccc(S(=O)(=O)O)cc21 | 12 |
| O=S(=O)(O)c1ccc(O)c(/N=N/C=N/Nc2cc(S(=O)(=O)O)ccc2O)c1 | -1 |
| Nc1cc(N)c(/N=N/c2cccc3c(S(=O)(=O)O)cccc23)cc1/N=N/c1cc([N+](=O)[O-])ccc1O | 19 |
| COc1cc(/N=N/c2c(C)cc(C)cc2S(=O)(=O)O)c(C)cc1/N=N/c1c(S(=O)(=O)O)cc2cc(Nc3ccccc3)ccc2c1O | 2 |
| Nc1ccc2cc(S(=O)(=O)O)cc(O)c2c1/N=N/c1ccc(NC(=O)Nc2ccc(/N=N/c3c(N)ccc4cc(S(=O)(=O)O)cc(O)c34)c(S(=O)(=O)O)c2)cc1S(=O)(=O)O | 22 |
| Cc1cc(C(O)(c2ccc(Nc3ccccc3)cc2)c2ccc(Nc3ccc(S(=O)(=O)O)cc3)cc2)ccc1N (stereo not drawn) | 65 |
| Nc1cccc(/N=N/c2c(S(=O)(=O)O)cc3cc(Nc4ccc5c(O)c(/N=N/c6cccc(N)c6)c(S(=O)(=O)O)cc5c4)ccc3c2O)c1 | 33 |
| COc1ccc(/C=N/NC(=O)C(=O)N/N=C/c2ccc(OC)c(S(=O)(=O)O)c2)cc1S(=O)(=O)O | 0 |
| Nc1ccc(C(=O)Nc2cccc(C(=O)Nc3ccc4c(O)c(/N=N/c5ccc(/N=N/c6ccc(S(=O)(=O)O)cc6)cc5)c(S(=O)(=O)O)cc4c3)c2)cc1 | 39 |
| Nc1c(S(=O)(=O)O)cc(Nc2cccc(S(=O)(=O)/C=C/S(=O)(=O)O)c2)c2c1C(=O)c1ccccc1C2=O | 43 |
| O=C(Nc1ccc2c(O)cc(S(=O)(=O)O)cc2c1)Nc1ccc2c(O)c(/N=N/c3ccc4cc(S(=O)(=O)O)ccc4c3)c(S(=O)(=O)O)cc2c1 | 36 |
| O=C(Nc1ccc(S(=O)(=O)c2ccc(NC(=O)Nc3ccc4cc(S(=O)(=O)O)ccc4c3)cc2)cc1)Nc1ccc2cc(S(=O)(=O)O)ccc2c1 | 43 |
| O=C1c2ccc(S(=O)(=O)O)cc2C(=O)c2c(Nc3ccccc3)ccc(Nc3ccc(S(=O)(=O)O)cc3)c21 | 6 |

| SMILES | inhibition [%] |
| --- | --- |
| CCCCc1ccc(Nc2ccc(Nc3ccc(CCCC)cc3S(=O)(=O)O)c3c2C(=O)c2ccccc2C3=O)c(S(=O)(=O)O)c1 | 8 |
| O=C(Nc1ccc(C(=O)Nc2ccc3c(O)cc(S(=O)(=O)O)cc3c2)cc1)c1ccccc1 | 21 |
| Cc1ccc(C(=O)Nc2ccc(S(=O)(=O)O)c3cc(S(=O)(=O)O)cc(S(=O)(=O)O)c23)cc1NC(=O)c1cccc(NC(=O)Nc2cccc(C(=O)Nc3cc(C(=O)Nc4ccc(S(=O)(=O)O)c5cc(S(=O)(=O)O)cc(S(=O)(=O)O)c45)ccc3C)c2)c1 | 27 |
| O=C(Nc1ccc2c(O)c(/N=N/c3ccccc3)c(S(=O)(=O)O)cc2c1)Nc1ccc2c(O)c(/N=N/c3ccccc3)c(S(=O)(=O)O)cc2c1 | 23 |
| O=C(Nc1ccc2c(O)cc(S(=O)(=O)O)cc2c1)c1ccc([N+](=O)[O-])cc1 | 12 |
| Nc1cc(C(=O)Nc2ccc(S(=O)(=O)O)cc2)ccc1C(=O)Nc1ccc(S(=O)(=O)O)cc1 | -2 |
| CC(=O)Nc1ccc(/N=N/c2c(S(=O)(=O)O)cc3cc(NC(=O)Nc4ccc5c(O)c(/N=N/c6ccccc6)c(S(=O)(=O)O)cc5c4)ccc3c2O)cc1 | 17 |
| O=C1Nc2ccc(S(=O)(=O)O)cc2/C1=N/Nc1ccccc1[N+](=O)[O-] | 8 |
| O=C(Nc1cc(O)ccc1Oc1cc(O)c(O)cc1S(=O)(=O)O)Nc1cc(O)ccc1Oc1cc(O)c(O)cc1S(=O)(=O)O | 0 |
| O=C(N/N=C/c1ccccc1S(=O)(=O)O)C(=O)N/N=C/c1ccccc1S(=O)(=O)O | -2 |
| O=C(N/N=C/c1ccccc1S(=O)(=O)O)N/N=C/c1ccccc1S(=O)(=O)O | -5 |
| O=S(=O)(O)c1ccccc1/C=N/NC(=S)N/N=C/c1ccccc1S(=O)(=O)O | 1 |
| COc1ccc(NS(=O)(=O)c2ccc(NC(CNC(C)S(=O)(=O)O)S(=O)(=O)O)cc2)cc1 (stereo not drawn) | 4 |
| COc1cc(S(=O)(=O)O)ccc1/N=N/C(=N\Nc1ccc(S(=O)(=O)O)cc1OC)C(N)=O | -1 |
| O=C(Nc1cccc(C(=O)Nc2ccc(S(=O)(=O)O)c3cc(S(=O)(=O)O)cc(S(=O)(=O)O)c23)c1)Nc1cccc(C(=O)Nc2cccc3c(S(=O)(=O)O)c(S(=O)(=O)O)cc(S(=O)(=O)O)c23)c1 | 27 |
| Cc1[nH]n(-c2cc(S(=O)(=O)O)ccc2O)c(=O)c1/N=N/c1c(NC(=O)c2ccc(N)cc2)ccc2cc(S(=O)(=O)O)ccc12 | 49 |

Next, values leading:

| inhibition [%] | SMILES |
| --- | --- |
| 5 | N=C(N/N=C/c1ccccc1S(=O)(=O)O)C(=N)N/N=C/c1ccccc1S(=O)(=O)O |
| 0 | O=C(Nc1ccc2cc(S(=O)(=O)O)cc(S(=O)(=O)O)c2c1)Nc1ccc2cc(S(=O)(=O)O)cc(S(=O)(=O)O)c2c1 |
| 1 | O=C(Nc1ccc(S(=O)(=O)O)cc1)c1ccc(/N=N/c2cc(S(=O)(=O)O)c3ccccc3c2O)cc1 |
| 1 | NC(Cc1ccc(O)cc1)C(=O)NCCS(=O)(=O)O (stereo not drawn) |
| 12 | Nc1ccc(C(=O)Nc2ccc(NC(=O)Nc3ccc(NC(=O)c4ccc(N)cc4)c(S(=O)(=O)O)c3)cc2S(=O)(=O)O)cc1 |
| 0 | Nc1ccc(C(=O)Nc2ccc(C(=O)Nc3ccc(/C=C/c4ccc(NC(=O)c5ccc(N)cc5)cc4S(=O)(=O)O)c(S(=O)(=O)O)c3)cc2)cc1 |
| 1 | O=S(=O)(O)c1ccc(/N=N/Nc2ccc(S(=O)(=O)O)cc2)cc1 |
| 29 | O=C(Nc1cccc(C(=O)Nc2ccc3cc(S(=O)(=O)O)cc(S(=O)(=O)O)c3c2)c1)Nc1cccc(C(=O)Nc2ccc3cc(S(=O)(=O)O)cc(S(=O)(=O)O)c3c2)c1 |
| 35 | Cc1cc(/N=N/c2ccc(/C=C/c3ccc(/N=N/c4cc(C)c(N)c(/N=N/c5ccc(S(=O)(=O)O)cc5)c4N)cc3S(=O)(=O)O)c(S(=O)(=O)O)c2)c(N)c(/N=N/c2ccc(S(=O)(=O)O)cc2)c1N |
| 1 | Nc1ccc2c(O)c(/N=N/c3ccc(-c4ccc(/N=N/c5c(S(=O)(=O)O)cc6cc(S(=O)(=O)O)c(/N=N/c7cc(O)ccc7O)c(N)c6c5O)cc4)cc3)c(S(=O)(=O)O)cc2c1 |
| -6 | O=C(Nc1ccc2cc(S(=O)(=O)O)cc(O)c2c1)Nc1ccc2cc(S(=O)(=O)O)cc(O)c2c1 |
| 2 | COc1ccc(/C=N/NC(=O)N/N=C/c2ccc(OC)c(S(=O)(=O)O)c2)cc1S(=O)(=O)O |
| 5 | O=C(N/N=C/c1ccc(O)c(S(=O)(=O)O)c1)C(=O)N/N=C/c1ccc(O)c(S(=O)(=O)O)c1 |
| 6 | Cc1ccc(C(=O)Nc2ccc(S(=O)(=O)[O-])c3cc(S(=O)(=O)O)cc(S(=O)(=O)[O-])c23)cc1NC(=O)c1cccc(NC(=O)Nc2cccc(C(=O)Nc3cc(C(=O)Nc4ccc(S(=O)(=O)O)c5cc(S(=O)(=O)O)cc(S(=O)(=O)O)c45)ccc3C)c2)c1.Cc1ccc(C)c2c1c(NCCCCCCNc1cc(C)[n+](C)c3c(C)ccc(C)c13)cc(C)[n+]2C |
| 39 | COc1cc(/N=N/c2ccc(/N=N/c3cc(S(=O)(=O)O)ccc3S(=O)(=O)O)c(C)c2)c(C)cc1/N=N/c1ccc(NC(=O)c2ccc(N)cc2)cc1C |
